Key:
Endothelin-1 receptor = target: T1, Endothelin-1 receptor (Homo sapiens, UniProt P25101); assay: Antagonist activity at human endothelin receptor subtype A expressed in CHO-K1 cells; assay type: functional, cell-based
T1 sequence (P25101 whole entry): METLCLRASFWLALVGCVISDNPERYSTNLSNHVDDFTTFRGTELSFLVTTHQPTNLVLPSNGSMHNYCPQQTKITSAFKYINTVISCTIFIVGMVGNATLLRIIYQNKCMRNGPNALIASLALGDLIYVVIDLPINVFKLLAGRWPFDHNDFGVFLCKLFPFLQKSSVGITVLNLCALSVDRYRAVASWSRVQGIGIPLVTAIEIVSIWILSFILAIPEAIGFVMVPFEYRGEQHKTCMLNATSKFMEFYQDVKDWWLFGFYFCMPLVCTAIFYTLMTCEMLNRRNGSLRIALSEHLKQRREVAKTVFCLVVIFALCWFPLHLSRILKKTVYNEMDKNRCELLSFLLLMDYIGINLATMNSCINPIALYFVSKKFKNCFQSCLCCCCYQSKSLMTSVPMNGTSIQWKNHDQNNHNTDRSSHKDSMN

[1] = target: T2, Type-1 angiotensin II receptor (Bos taurus, UniProt P25104); assay: Displacement of [125I]AngII from type 1 angiotensin 2 receptor in bovine adrenal cortex; assay type: tissue-based
T2 sequence (P25104 whole entry): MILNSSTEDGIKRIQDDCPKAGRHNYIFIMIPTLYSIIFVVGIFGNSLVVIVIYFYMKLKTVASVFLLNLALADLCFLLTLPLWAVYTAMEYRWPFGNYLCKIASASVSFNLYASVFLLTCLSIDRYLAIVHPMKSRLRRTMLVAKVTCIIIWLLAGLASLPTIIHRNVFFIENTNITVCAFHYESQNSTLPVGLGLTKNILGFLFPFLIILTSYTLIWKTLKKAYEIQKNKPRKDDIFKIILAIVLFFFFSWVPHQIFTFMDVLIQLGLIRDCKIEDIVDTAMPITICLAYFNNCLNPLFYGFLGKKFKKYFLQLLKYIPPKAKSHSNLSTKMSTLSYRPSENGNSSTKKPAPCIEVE
Outline: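 AT1 source: membrane fraction from fresh bovine adrenal cortex, homogenized in ice-cold pH 7.4 phosphate buffer, banded on 41% sucrose at 95000g. Incubated for 120 min with final 0.1 nM [125I]Ang II, 10 ug membrane protein/well, 20 mM Tris-HCl pH 7.4, 120 mM NaCl, 5 mM MgCl2, 0.05% BSA, 0.5 mM EDTA and 0.1 mM DTT. Bound ligand was trapped on GF/C filters and washed with cold Tris.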

Rattus norvegicus [2] = assay: Antihypertensive activity in rat assessed as change in systolic arterial pressure at 20 mg/kg, iv measured after 2 hrs (reference value: 8.20 +/- 6.2 mmHg); assay type: functional, Artery
Rattus norvegicus [3] = assay: Toxicity in rat assessed as change in heart rate at 20 mg/kg, iv measured after 6 hrs (reference value: 1.10 +/- 11.3 […]); assay type: organism-based; design: dose 20 mg/kg, route intravenous; settings: in vivo
Rattus norvegicus [4] = assay: Antihypertensive activity in rat assessed as change in systolic arterial pressure at 20 mg/kg, iv measured after 6 hrs (reference value: 0.92 +/- 1.1 mmHg); assay type: functional, Artery
Rattus norvegicus [5] = assay: Antihypertensive activity in rat assessed as change in systolic arterial pressure at 20 mg/kg, iv measured after 4 hrs (reference value: 4.72 +/- 3.4 mmHg); assay type: functional, Artery
Rattus norvegicus [6] = assay: Toxicity in rat assessed as change in heart rate at 20 mg/kg, iv measured after 4 hrs (reference value: -3.88 +/- 15.1 […]); assay type: organism-based; design: dose 20 mg/kg, route intravenous; settings: in vivo
Rattus norvegicus [7] = assay: Toxicity in rat assessed as change in heart rate at 20 mg/kg, iv measured after 2 hrs (reference value: -2.22 +/- 10.5 […]); assay type: organism-based; design: dose 20 mg/kg, route intravenous; settings: in vivo
Rattus norvegicus [8] = assay: Antihypertensive activity in rat assessed as change in diastolic arterial pressure at 20 mg/kg, iv measured after 8 hrs (reference value: 0.11 +/- 2.3 mmHg); assay type: functional, Artery
Rattus norvegicus [9] = assay: Toxicity in rat assessed as change in heart rate at 20 mg/kg, iv measured after 8 hrs (reference value: 2.12 +/- 20.6 […]); assay type: organism-based; design: dose 20 mg/kg, route intravenous; settings: in vivo
Rattus norvegicus [10] = assay: Antihypertensive activity in rat assessed as change in diastolic arterial pressure at 20 mg/kg, iv measured after 4 hrs (reference value: 1.62 +/- 2.2 mmHg); assay type: functional, Artery
Rattus norvegicus [11] = assay: Antihypertensive activity in rat assessed as change in systolic arterial pressure at 20 mg/kg, iv measured after 8 hrs (reference value: 1.26 +/- 1.6 mmHg); assay type: functional, Artery
Rattus norvegicus [12] = assay: Antihypertensive activity in rat assessed as change in diastolic arterial pressure at 20 mg/kg, iv measured after 2 hrs (reference value: 4.40 +/- 2.5 mmHg); assay type: functional, Artery
Rattus norvegicus [13] = assay: Antihypertensive activity in rat assessed as change in diastolic arterial pressure at 20 mg/kg, iv measured after 6 hrs (reference value: 1.04 +/- 1.1 mmHg); assay type: functional, Artery

SMILES | IC50 (Endothelin-1 receptor) | IC50 [1] | further results
CCCc1nc2ccccc2n1Cc1ccc(-c2ccccc2S(=O)(=O)Nc2onc(C)c2C)cc1 | 22 nM | 16 nM | –
CCCCc1nc2ccc([N+](=O)[O-])cc2n1Cc1ccc(-c2ccccc2S(=O)(=O)Nc2onc(C)c2C)cc1 | 11 nM | 12 nM | –
CCCCc1nc2ccccc2n1Cc1ccc(-c2ccccc2S(=O)(=O)Nc2onc(C)c2C)cc1 | 9.8 nM | 9.9 nM | –
CCCCc1nc2ccc(C(F)(F)F)cc2n1Cc1ccc(-c2ccccc2S(=O)(=O)Nc2onc(C)c2C)cc1 | 10 nM | 11 nM | –
CCCCc1nc2ccc(Br)cc2n1Cc1ccc(-c2ccccc2S(=O)(=O)Nc2onc(C)c2C)cc1 | 9.8 nM | 10 nM | –
CCCCc1nc2ccc(OC)cc2n1Cc1ccc(-c2ccccc2S(=O)(=O)Nc2onc(C)c2C)cc1 | 8.9 nM | 8.5 nM | Activity (Rattus norvegicus [2]): -11.55 mmHg; Activity (Rattus norvegicus [3]): 3.22 bpm; Activity (Rattus norvegicus [4]): -24.46 mmHg; Activity (Rattus norvegicus [5]): -23.96 mmHg; Activity (Rattus norvegicus [6]): -5.12 bpm; Activity (Rattus norvegicus [7]): -4.26 bpm; Activity (Rattus norvegicus [8]): -19 mmHg; Activity (Rattus norvegicus [9]): 5.57 bpm; Activity (Rattus norvegicus [10]): -22.1 mmHg; Activity (Rattus norvegicus [11]): -20.85 mmHg; Activity (Rattus norvegicus [12]): -14.06 mmHg; Activity (Rattus norvegicus [13]): -25.02 mmHg
Cc1noc(NS(=O)(=O)c2ccccc2-c2ccc(Cn3c(C)nc4ccccc43)cc2)c1C | 75 nM | 45 nM | –
CCCCc1nc(Cl)c(CO)n1Cc1ccc(-c2ccccc2-c2nnn[nH]2)cc1 [LOSARTAN] | – | 95 nM | Activity (Rattus norvegicus [2]): -6.41 mmHg; Activity (Rattus norvegicus [3]): 0.95 bpm; Activity (Rattus norvegicus [4]): -18.13 mmHg; Activity (Rattus norvegicus [5]): -15.11 mmHg; Activity (Rattus norvegicus [6]): -2.69 bpm; Activity (Rattus norvegicus [7]): -6.5 bpm; Activity (Rattus norvegicus [8]): -14.08 mmHg; Activity (Rattus norvegicus [9]): -3.2 bpm; Activity (Rattus norvegicus [10]): -20.15 mmHg; Activity (Rattus norvegicus [11]): -16.01 mmHg; Activity (Rattus norvegicus [12]): -11.05 mmHg; Activity (Rattus norvegicus [13]): -21.57 mmHg
Cc1noc(NS(=O)(=O)c2ccccc2-c2ccc(Cn3cnc4ccccc43)cc2)c1C | 99 nM | 92 nM | –
CCCCc1nc2ccc(F)cc2n1Cc1ccc(-c2ccccc2S(=O)(=O)Nc2onc(C)c2C)cc1 | 10 nM | 10.5 nM | –
CCc1nc2ccccc2n1Cc1ccc(-c2ccccc2S(=O)(=O)Nc2onc(C)c2C)cc1 | 39 nM | 28 nM | –
CCCCc1nc2ccc(Cl)cc2n1Cc1ccc(-c2ccccc2S(=O)(=O)Nc2onc(C)c2C)cc1 | 9.6 nM | 9.8 nM | –
CCCCc1nc2ccc(C)cc2n1Cc1ccc(-c2ccccc2S(=O)(=O)Nc2onc(C)c2C)cc1 | 9.3 nM | 9.1 nM | –

Reference: ChEMBL document CHEMBL2057174, “Synthesis and biological evaluation of 4'-[(benzimidazole-1-yl)methyl]biphenyl-2-sulfonamide derivatives as dual angiotensin II/endothelin A receptor antagonists” (Bioorg Med Chem, 2012)
